GalR3 antagonist – blocks the human galanin receptor 3; O60755; 360,000 compounds, 0.44% hits; HEK293 GalR3-CNG cAMP membrane potential fluorescence; galR3 body fused to GalR1 C-terminus; AID 651719; inhibition, % at 3 µM;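 active = inhibition above the screen-wide average plus 3 SD, cut at about 13% in these data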;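 also: forskolin and galanin both at EC90 stimulate the cells; cAMP rise reported by CNG channel membrane potential dye signal; 0% = forskolin plus galanin with DMSO and 100% = forskolin alone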
Target sequence (O60755 1-299 limits assumed): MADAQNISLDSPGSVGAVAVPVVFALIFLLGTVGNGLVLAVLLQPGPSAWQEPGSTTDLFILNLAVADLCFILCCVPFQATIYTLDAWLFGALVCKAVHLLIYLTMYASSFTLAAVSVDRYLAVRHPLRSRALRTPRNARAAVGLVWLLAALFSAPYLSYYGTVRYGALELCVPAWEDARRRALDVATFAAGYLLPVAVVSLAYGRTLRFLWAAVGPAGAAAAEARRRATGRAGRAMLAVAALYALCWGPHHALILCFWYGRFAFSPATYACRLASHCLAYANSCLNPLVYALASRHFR
OX1R antag-1 – antagonists of human orexin 1 receptor; O43613; CHO/OX1R cells, Fluo-8 calcium fluorescence, orexin A; inhibition, % at 5 µM; 330,000 compounds, 0.43% hits;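 active = inhibition above its plate's threshold, mean inhibition of all tested compounds on the plate plus 3 SD, cut at about 37% in these data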;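 also: 0% = orexin A challenge wells and 100% = SB-334867-A antagonist wells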
OX1R antag-2 – antagonists of human orexin 1 receptor (OX1R). O43613. OX1R-expressing cells, FRET antagonist read-out. inhibition, % at 6.6 µM. 330,000 compounds, 1.8% hits; in the data active = inhibition mostly above about 38%, no sharp cut-off; inactive = mostly below about 40%;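 also: 0% = agonist challenge alone and 100% = reference antagonist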
GPR7 antagonist – antagonists of human GPR7 (neuropeptides B/W receptor 1) | P48145 | GPR7-expressing cells, fluorescence antagonist assay | 290,000 compounds, 1.1% hits | inhibition, % at 4.4 µM; in the data active = inhibition above about 16%, passing the limit was not always enough;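 also: cells stimulated with the agonist NPW; 0% = agonist with vehicle and 100% = vehicle without agonist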
Target sequence (P48145 whole entry, looked up): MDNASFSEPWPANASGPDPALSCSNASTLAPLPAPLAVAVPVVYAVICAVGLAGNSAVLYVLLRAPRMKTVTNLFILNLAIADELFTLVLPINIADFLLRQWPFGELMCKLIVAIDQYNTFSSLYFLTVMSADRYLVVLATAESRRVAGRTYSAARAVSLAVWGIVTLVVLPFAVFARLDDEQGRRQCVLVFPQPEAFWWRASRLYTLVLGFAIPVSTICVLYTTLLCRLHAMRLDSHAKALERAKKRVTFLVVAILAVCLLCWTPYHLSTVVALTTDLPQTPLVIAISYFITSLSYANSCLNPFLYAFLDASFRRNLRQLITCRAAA
CHO parental Ca – signal in parental CHO cells, OX1R antagonist counter-screen | parental CHO-K1, ATP-induced calcium, Fluo-8 fluorescence | inhibition, % at 5.6 µM | 330,000 compounds, 0.63% hits | AID 463079;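 active = inhibition above that plate's mean sample inhibition plus 3 SD, cut at about 26% in these data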;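 also: 0% = ATP-challenged DMSO wells and 100% = DMSO wells without ATP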
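Assay system: parental CHO cells; Read-out basis: percent inhibition of ATP-evoked calcium rise, normalized to controls; Benchmarks: ATP and no-ATP DMSO wells; Compound dosing: single nominal dose of 5.6 µM per compound; Signal: Fluo-8 calcium dye fluorescence; Also added: ATP as calcium-mobilizing challenge; Repeats: singlicate.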
OX1R Ca confirm – confirmation of human orexin 1 receptor antagonists; 1,100 compounds, 38% hits; AID 492963; shares compounds with OX1R antag-1; inhibition, % at 5 µM; CHO/OX1R cells, orexin A calcium Fluo-8 fluorescence; in the data active = inhibition above about 29%;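 also: 0% = agonist challenge alone and 100% = reference antagonist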
CHO Ca triplic – counter-screen for OX1R antagonists: effect in parental CHO cells; parental CHO-K1, ATP-induced calcium, Fluo-8 fluorescence; inhibition, % at 5.6 µM; shares compounds with OX1R antag-1; AID 492965; 1,100 compounds, 9.3% hits;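 active = inhibition above a per-plate limit, the mean inhibition of that plate's test compounds plus 3 SD, cut at about 25% in these data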;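 also: 0% = ATP challenge with DMSO and 100% = DMSO without ATP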
* marks the source's active call; other numbers are inactive results. A selection: hits, their analogues and other compounds. The true share with any hit is near 3.1%.

COc1cc(Nc2nc3c(N)cc(C(F)(F)F)cc3nc2-c2ccccc2)cc(OC)c1OC was read as GalR3 antagonist -1.
Screening Cc1cc(N2CCN(c3ccc(F)cc3)CC2)nc(-c2ccccc2)n1 returned GalR3 antagonist 0, OX1R antag-1 37, OX1R antag-2 53, GPR7 antagonist -7, CHO parental Ca -41, OX1R Ca confirm -21 and CHO Ca triplic -12.
For Fc1ccc(NC(=S)Nc2ccc(F)c(Cl)c2)cc1Cl the results were OX1R antag-1 34, OX1R antag-2 36, GPR7 antagonist -5, CHO parental Ca 24, OX1R Ca confirm 37* and CHO Ca triplic 61*.
`O=C(O)[C@H]1CC=C[C@H]2CCN(Cc3ccc(Cl)c(Cl)c3)C(=O)[C@@H]12` gave GalR3 antagonist 0, OX1R antag-1 -33, OX1R antag-2 9 and CHO parental Ca -16.
For O=[N+]([O-])c1cccc(-c2cnc3ccccc3n2)c1 the results were GalR3 antagonist -4, OX1R antag-1 -9, OX1R antag-2 12, GPR7 antagonist -9 and CHO parental Ca -12.
O=C(NC12CC3CC(CC(C3)C1)C2)c1cncc(Br)c1 was read as GalR3 antagonist -10, OX1R antag-1 -13, OX1R antag-2 3, GPR7 antagonist -9 and CHO parental Ca 2.
`O=C(CN1c2ccccc2S(=O)(=O)c2ccccc21)NCc1ccc(F)cc1` gave GalR3 antagonist -9, OX1R antag-1 24, OX1R antag-2 19, GPR7 antagonist 13, CHO parental Ca -6, OX1R Ca confirm 3 and CHO Ca triplic -8.
`CC(C(=O)Nc1ccccc1)c1ccc(-c2ccccc2)c(F)c1` (stereo unspecified) gave OX1R antag-1 40*, OX1R antag-2 31, GPR7 antagonist -10, CHO parental Ca 13, OX1R Ca confirm 13 and CHO Ca triplic 23.
For Cc1cccc(OCC(=O)Nc2ccc(N3CCN(C(=O)c4ccco4)CC3)cc2)c1 the results were GalR3 antagonist 8, OX1R antag-1 53*, OX1R antag-2 20, GPR7 antagonist 9, CHO parental Ca 15, OX1R Ca confirm 50* and CHO Ca triplic 51*.
`Cc1coc2cc3oc(=O)ccc3cc12` gave GalR3 antagonist -8, OX1R antag-1 106*, OX1R antag-2 5, GPR7 antagonist 14, CHO parental Ca -1, OX1R Ca confirm 2 and CHO Ca triplic 18.
O=C(c1sccc1Cl)N1CCN(Cc2ccc3c(c2)OCO3)CC1 was read as GalR3 antagonist -5, OX1R antag-1 -9, OX1R antag-2 6, GPR7 antagonist 2 and CHO parental Ca -19.
COc1ccc(-c2cc(C(=O)NCc3ccccc3)no2)cc1OC was read as GalR3 antagonist -6, OX1R antag-1 -14, OX1R antag-2 19, GPR7 antagonist -7 and CHO parental Ca -26.
CC(=O)Nc1ccc2c(c1)CCc1ccccc1-2 was read as GalR3 antagonist -10, OX1R antag-1 -3, OX1R antag-2 0, GPR7 antagonist 16 and CHO parental Ca 0.
For CCOc1ccccc1N1CCN(C(=O)c2ccc(S(=O)(=O)Nc3ccccc3)cc2)CC1 the results were GalR3 antagonist 2, OX1R antag-1 45*, OX1R antag-2 6, CHO parental Ca 3, OX1R Ca confirm 41* and CHO Ca triplic -7.
`COc1ccc2[nH]c(C(=O)O)c(CCN3C(=O)c4cccc([N+](=O)[O-])c4C3=O)c2c1` gave GalR3 antagonist -1, OX1R antag-1 103*, OX1R antag-2 16, GPR7 antagonist -6, CHO parental Ca 9, OX1R Ca confirm -6 and CHO Ca triplic -1.
Screening CCC(C)NCCCOc1ccc(Cl)cc1C(C)(C)C (stereo unspecified) returned GalR3 antagonist 3, OX1R antag-1 -8, OX1R antag-2 4, GPR7 antagonist -2 and CHO parental Ca -5.
`Cc1nc(NC(=O)COC(=O)C2CC3CCCC(C2)C3=O)c(Cl)cc1Cl` (stereo unspecified) gave GalR3 antagonist -6, OX1R antag-1 -14, OX1R antag-2 12 and CHO parental Ca -12.
For COc1ccc(N(CC(=O)Nc2cccc(N(C)S(C)(=O)=O)c2)S(=O)(=O)c2ccccc2)cc1Cl the results were GalR3 antagonist 9, OX1R antag-1 59*, OX1R antag-2 68, GPR7 antagonist -7, CHO parental Ca -6, OX1R Ca confirm 56* and CHO Ca triplic -3.
CCOC(=O)c1ccccc1NC(=O)c1ccccc1SC was read as GalR3 antagonist -8, OX1R antag-1 53*, OX1R antag-2 7, GPR7 antagonist -20, CHO parental Ca 5, OX1R Ca confirm -15 and CHO Ca triplic -20.
For Cc1cc(C(C)(C)C)ccc1OCCCCN1CCCC1 the results were GalR3 antagonist 3, OX1R antag-1 -14, OX1R antag-2 -13, GPR7 antagonist -2 and CHO parental Ca -3.
For COc1ccc(S(=O)(=O)NCC(c2ccc3c(c2)OCO3)N2CCN(c3ccccc3)CC2)cc1 (stereo unspecified) the results were GalR3 antagonist -3, OX1R antag-1 -8, OX1R antag-2 5 and CHO parental Ca -21.
For Cc1cccn2c(=O)c3cc(C(=O)NCc4ccc(F)cc4)c(=N)n(CCCN4CCOCC4)c3nc12 the results were GalR3 antagonist 3.
Cc1cc(C)nc(/N=C(\N)Nc2ccc(F)c([N+](=O)[O-])c2)n1 was read as GalR3 antagonist -5, OX1R antag-1 25, OX1R antag-2 29, GPR7 antagonist -12, CHO parental Ca 12, OX1R Ca confirm 40* and CHO Ca triplic 8.
COc1ccc(NC(=O)CSc2nnc(-c3ccccc3)n2N)cc1 was read as GalR3 antagonist -4, OX1R antag-1 -24, OX1R antag-2 8, GPR7 antagonist 8 and CHO parental Ca -8.
`C=CC[C@@H](Cc1ccc(F)cc1)C(=O)OC[C@@H]1CCCN1C(=O)[C@@H](CC=C)CC(=O)N[C@H](CO)Cc1ccccc1` gave GalR3 antagonist -8, OX1R antag-1 15, OX1R antag-2 7 and CHO parental Ca -7.
`Cc1ccccc1-c1nnn(Cc2cccc(S(=O)(=O)N3CCOCC3)c2)n1` gave GalR3 antagonist -7, OX1R antag-1 44*, OX1R antag-2 10, CHO parental Ca 5, OX1R Ca confirm 44* and CHO Ca triplic 16.
Screening COC(=O)c1c(-c2ccc(N(C)C)cc2)sc2ccc(OC)cc12 returned GalR3 antagonist 2, OX1R antag-1 65*, OX1R antag-2 30, CHO parental Ca -19, OX1R Ca confirm 16 and CHO Ca triplic -7.

Screening data: PubChem BioAssay, The Scripps Research Institute Molecular Screening Center
